This note sets out measurements from ChEMBL document CHEMBL1132296, “Anticonvulsant and sodium channel-blocking properties of novel 10,11-dihydro-5H-dibenz[b,f]azepine-5-carboxamide derivatives” (J Med Chem, 1999).

The species entered for assay [1] is Rattus norvegicus. Nature of the assay: Compound was tested for anticonvulsant activity against MES-induced seizures in rat. More on the design: concentration or dose not given beside the values.
Assay [2] concerns Rattus norvegicus. As to the kind of experiment: Compound was tested intraperitoneally for anticonvulsant activity against MES-induced seizures in rat by MES test. Type of assay: functional. The following applies: ip. In a few lines:
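Intraperitoneal dosing to rats, MES given at t_max. Corneal electrodes after oxibuprocaine eye drops; abolition of hindleg tonic extensor component as endpoint. 5–8 rats/group; ED50 from logistic equation fit.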

In assay [3] the test system is Rattus norvegicus. As to the kind of experiment: t max for anticonvulsant activity was tested in rats intraperitoneally. It counts as functional, organism-based.
Assay [4] has as its system Rattus norvegicus. Nature of the assay: Compound was tested intraperitoneally for anticonvulsant activity by rotarod test. It counts as functional. The following applies: ip. In short, it runs like this:
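Rats trained to stay 3 min on a 5-cm rod rotating at 6 rpm. Next day, compound ip in DMSO (2 mL/kg), placed on rod 15 min later at 6 rpm. Deficit = failure to hold equilibrium 1 min in each of three trials. 5–8 rats/group; TD50 from logistic fit.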

Assay [5] addresses T1, Sodium channel alpha subunits; brain (Types I, II, III) (Rattus norvegicus) (UniProt P04775+P04774+P08104). As to the kind of experiment: Percent inhibition of 22Na+ uptake by voltage sensitive sodium channel of rat cortical synaptosomes at 300 uM. Type of assay: functional, subcellular.
The target of assay [6] is T1, Sodium channel alpha subunits; brain (Types I, II, III) (Rattus norvegicus). Nature of the assay: Percent inhibition of 22Na+ uptake by voltage sensitive sodium channel of rat cortical synaptosomes at 30 uM. It counts as functional, subcellular.
Assay [7] addresses Sodium channel alpha subunits; brain (Types I, II, III) (Rattus norvegicus, UniProt P04775+P04774+P08104). As to the kind of experiment: Displacement of [3H]BTX from voltage-gated sodium channel of rat cortical synaptosomes. It counts as subcellular.
Assay [8] deals with Rattus norvegicus. As to the kind of experiment: Compound was tested for anticonvulsant activity administered by gastric tube in rat by MES test. It counts as functional. In short, it runs like this: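 Rats, oral by gastric tube, tested at t_max. Rats were pre-screened in a first MES session through corneal electrodes after oxibuprocaine eye drops, and only typical tonic–clonic convulsers were kept. Next day, compound or vehicle, then MES sessions 2 or 4 h and 6, 8 or 12 h post-dose. Endpoint was abolition of hindleg tonic extension. 5–8 rats/group; ED50 from logistic fit.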

The test system of assay [9] is Rattus norvegicus. Nature of the assay: Compound was tested for anticonvulsant activity administered by gastric tube in rat by rotarod test. It counts as functional. (In general: In the rotarod test animals must keep their balance on a rotating rod.)
Assay [10] concerns Rattus norvegicus. As to the kind of experiment: Protective index value of the compound, given by intraperitoneally (TD50/ED50). Type of assay: functional. In short, it runs like this: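 Ratio TD50/ED50 from intraperitoneal rotarod and MES tests in rats. Both values come from logistic fits, 5–8 rats/group.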
Assay [11] has as its system Rattus norvegicus. As to the kind of experiment: t max was for the anticonvulsant effect was tested in rats administered by gastric tube; t max. Type of assay: functional, organism-based. The following applies: Stomach.
Assay [12] has as its target T1, Sodium channel alpha subunits; brain (Types I, II, III) (Rattus norvegicus). Nature of the assay: Percent inhibition of 22Na+ uptake by voltage sensitive sodium channel of rat cortical synaptosomes at 100 uM. It counts as functional, subcellular.
The species named for assay [13] is Rattus norvegicus. As to the kind of experiment: Protective index value of the compound, given by gastric tube (TD50/ED50). Type of assay: functional, Stomach. In short, it runs like this:
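Ratio TD50/ED50 from oral (gastric tube) rotarod and MES tests in rats at t_max. Both values come from logistic fits, 5–8 rats/group.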

Assay [14] addresses T1, Sodium channel alpha subunits; brain (Types I, II, III) (Rattus norvegicus). The following applies: 300 uM.

Molecules are shown by their SMILES.

T1 sequence (P04775 whole entry, looked up, other chains not shown): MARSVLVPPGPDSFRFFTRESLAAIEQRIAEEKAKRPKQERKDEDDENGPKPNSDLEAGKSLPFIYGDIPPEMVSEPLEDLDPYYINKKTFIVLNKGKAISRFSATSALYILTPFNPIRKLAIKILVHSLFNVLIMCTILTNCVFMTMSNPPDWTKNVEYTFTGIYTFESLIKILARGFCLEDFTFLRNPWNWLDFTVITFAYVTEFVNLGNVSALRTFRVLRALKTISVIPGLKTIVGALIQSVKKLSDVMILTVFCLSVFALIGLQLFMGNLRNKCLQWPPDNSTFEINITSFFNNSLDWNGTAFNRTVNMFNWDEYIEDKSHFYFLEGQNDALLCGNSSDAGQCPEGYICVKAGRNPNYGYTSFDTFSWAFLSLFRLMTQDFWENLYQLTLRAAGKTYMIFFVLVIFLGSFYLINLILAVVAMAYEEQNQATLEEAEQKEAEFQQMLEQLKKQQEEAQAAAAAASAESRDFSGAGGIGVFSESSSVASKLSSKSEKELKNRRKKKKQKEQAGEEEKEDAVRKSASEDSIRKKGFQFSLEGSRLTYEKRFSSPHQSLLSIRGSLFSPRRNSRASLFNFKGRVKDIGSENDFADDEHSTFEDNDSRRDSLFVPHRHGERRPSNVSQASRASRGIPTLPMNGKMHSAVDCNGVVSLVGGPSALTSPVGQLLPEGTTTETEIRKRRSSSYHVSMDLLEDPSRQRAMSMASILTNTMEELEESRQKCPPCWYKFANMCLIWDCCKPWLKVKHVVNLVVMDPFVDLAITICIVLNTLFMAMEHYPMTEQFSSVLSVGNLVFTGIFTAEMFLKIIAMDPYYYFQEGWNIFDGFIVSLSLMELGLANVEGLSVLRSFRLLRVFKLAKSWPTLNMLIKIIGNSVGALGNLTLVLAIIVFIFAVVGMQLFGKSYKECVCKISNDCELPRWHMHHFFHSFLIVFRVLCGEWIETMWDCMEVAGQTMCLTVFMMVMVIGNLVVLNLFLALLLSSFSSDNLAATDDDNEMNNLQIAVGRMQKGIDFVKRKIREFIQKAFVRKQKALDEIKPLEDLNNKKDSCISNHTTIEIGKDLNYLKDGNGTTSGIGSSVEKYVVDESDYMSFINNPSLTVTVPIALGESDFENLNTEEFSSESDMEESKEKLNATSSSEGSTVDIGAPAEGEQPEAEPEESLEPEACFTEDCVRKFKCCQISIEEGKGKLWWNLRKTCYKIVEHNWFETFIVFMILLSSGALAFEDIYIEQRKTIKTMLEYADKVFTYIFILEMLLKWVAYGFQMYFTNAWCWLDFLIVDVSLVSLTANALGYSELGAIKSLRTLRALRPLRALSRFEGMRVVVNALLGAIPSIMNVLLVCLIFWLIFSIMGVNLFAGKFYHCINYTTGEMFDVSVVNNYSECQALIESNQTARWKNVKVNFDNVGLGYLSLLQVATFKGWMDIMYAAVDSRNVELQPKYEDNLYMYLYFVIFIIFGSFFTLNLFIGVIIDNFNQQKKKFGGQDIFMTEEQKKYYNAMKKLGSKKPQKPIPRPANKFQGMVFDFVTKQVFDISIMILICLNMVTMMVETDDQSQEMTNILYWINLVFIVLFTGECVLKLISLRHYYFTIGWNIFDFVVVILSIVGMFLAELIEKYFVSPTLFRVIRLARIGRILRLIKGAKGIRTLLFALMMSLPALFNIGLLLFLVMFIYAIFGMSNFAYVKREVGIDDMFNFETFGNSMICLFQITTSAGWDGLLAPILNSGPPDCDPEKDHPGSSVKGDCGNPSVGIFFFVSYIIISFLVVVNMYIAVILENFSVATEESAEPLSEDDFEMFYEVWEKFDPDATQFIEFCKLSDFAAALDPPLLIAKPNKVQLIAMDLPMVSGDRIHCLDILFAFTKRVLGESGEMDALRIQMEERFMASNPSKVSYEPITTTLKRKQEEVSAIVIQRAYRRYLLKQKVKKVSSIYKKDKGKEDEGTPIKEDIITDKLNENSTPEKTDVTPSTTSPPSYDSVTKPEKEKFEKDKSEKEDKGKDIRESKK
T1 sequence (P08104 whole entry, looked up, other chains not shown): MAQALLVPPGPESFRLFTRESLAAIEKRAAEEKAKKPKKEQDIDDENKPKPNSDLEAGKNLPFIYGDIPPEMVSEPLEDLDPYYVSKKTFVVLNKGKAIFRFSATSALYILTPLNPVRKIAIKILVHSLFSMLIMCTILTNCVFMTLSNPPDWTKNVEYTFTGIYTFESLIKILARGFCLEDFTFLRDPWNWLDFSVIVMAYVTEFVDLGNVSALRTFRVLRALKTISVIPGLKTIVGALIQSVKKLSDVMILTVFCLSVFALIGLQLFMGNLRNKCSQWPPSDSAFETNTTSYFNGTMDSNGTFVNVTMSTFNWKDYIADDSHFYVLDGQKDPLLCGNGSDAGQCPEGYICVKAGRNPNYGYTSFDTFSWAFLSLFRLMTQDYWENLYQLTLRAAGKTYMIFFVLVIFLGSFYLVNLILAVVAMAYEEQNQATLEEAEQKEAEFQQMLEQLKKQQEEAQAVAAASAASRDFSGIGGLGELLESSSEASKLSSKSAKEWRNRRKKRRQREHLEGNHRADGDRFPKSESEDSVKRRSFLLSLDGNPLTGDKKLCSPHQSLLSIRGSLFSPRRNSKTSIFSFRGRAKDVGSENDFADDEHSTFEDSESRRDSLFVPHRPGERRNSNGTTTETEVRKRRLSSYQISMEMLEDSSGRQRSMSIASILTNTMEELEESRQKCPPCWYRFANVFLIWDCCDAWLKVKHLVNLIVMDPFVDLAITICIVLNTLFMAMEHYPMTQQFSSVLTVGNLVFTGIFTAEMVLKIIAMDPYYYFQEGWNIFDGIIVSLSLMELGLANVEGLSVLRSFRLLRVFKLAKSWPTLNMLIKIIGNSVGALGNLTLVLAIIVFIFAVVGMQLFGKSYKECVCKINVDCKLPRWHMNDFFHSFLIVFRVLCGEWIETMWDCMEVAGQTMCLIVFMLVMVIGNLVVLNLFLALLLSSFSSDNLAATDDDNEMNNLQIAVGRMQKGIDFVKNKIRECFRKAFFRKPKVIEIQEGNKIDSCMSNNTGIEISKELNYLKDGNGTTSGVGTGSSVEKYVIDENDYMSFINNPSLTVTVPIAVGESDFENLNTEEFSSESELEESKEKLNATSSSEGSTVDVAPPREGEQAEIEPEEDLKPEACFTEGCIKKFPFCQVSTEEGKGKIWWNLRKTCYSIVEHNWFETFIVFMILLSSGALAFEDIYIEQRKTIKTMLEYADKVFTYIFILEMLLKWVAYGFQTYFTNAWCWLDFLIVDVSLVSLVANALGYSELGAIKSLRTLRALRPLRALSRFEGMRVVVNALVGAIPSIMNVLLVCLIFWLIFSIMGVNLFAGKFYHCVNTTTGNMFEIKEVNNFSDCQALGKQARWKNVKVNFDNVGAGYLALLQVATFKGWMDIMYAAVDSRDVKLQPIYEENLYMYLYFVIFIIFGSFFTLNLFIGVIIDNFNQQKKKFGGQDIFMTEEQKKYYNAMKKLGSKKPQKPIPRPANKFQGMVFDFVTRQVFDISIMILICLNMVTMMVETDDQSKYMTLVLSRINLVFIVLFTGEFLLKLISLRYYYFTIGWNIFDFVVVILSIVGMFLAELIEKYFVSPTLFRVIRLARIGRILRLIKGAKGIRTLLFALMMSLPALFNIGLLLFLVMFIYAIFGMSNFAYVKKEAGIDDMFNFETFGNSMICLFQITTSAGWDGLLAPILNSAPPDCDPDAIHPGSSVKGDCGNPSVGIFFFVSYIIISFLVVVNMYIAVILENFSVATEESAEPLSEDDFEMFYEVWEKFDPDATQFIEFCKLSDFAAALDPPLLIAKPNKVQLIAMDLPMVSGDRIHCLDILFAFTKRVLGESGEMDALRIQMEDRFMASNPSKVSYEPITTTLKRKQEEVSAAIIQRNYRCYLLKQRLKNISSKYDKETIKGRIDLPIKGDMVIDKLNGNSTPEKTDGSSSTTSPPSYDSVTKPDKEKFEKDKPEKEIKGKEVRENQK

As for `CCC(=O)OC1Cc2ccccc2N(C(N)=O)c2ccccc21` (centres undefined), in the assay listed under Rattus norvegicus [1], the Protection turned out to be 40.6%.
The same measure, in the same setting: for `NC(=O)N1c2ccccc2CC(OC=O)c2ccccc21` (centres undefined) the value was 32.1%.
One may read the ED50 as the dose at which the effect has come halfway, by size or by number of responders. For orientation: TD50 means the 50% point of the dose-response relation for the toxic effect studied. The compound `NC(=O)N1c2ccccc2C[C@@H](O)c2ccccc21` registered an ED50 in the assay with Rattus norvegicus [2] of 17.9 mg/kg. Also, the Tmax in the assay with Rattus norvegicus [3] came to 30 min. The TD50 with Rattus norvegicus [4] came out at 97.4 mg/kg.
As to `NC(=O)N1c2ccccc2CC(OC(=O)CCl)c2ccccc21` (centres undefined), in the assay listed under Rattus norvegicus [1], the Protection is 0.5%.
One may read the inhibition as the drop in the measured response relative to a control, in per cent. For orientation: IC50 means the concentration that inhibits the measured activity by half. As for `CC(=O)O[C@@H]1Cc2ccccc2N(C(N)=O)c2ccccc21`, the inhibition is 73.2% in [5], 17.9% in assay [6] and 57.7% in assay [12]. The ED50 with Rattus norvegicus [2] was 18 mg/kg; in the assay on Rattus norvegicus [8], 10.9 mg/kg. Further, the Tmax in the assay on Rattus norvegicus [3] is 60 min; in the assay on Rattus norvegicus [11], 480 min. Besides, the IC50 in [7] was 113 µM. Moreover, the TD50 was over 1000 mg/kg in the assay on Rattus norvegicus [9] and 135 mg/kg with Rattus norvegicus [4]. The figures for the Protective index in the assay on Rattus norvegicus [10] and in the assay filed under Rattus norvegicus [13] were 7.5 and over 91.7, respectively. Moreover, the Protection in the assay listed under Rattus norvegicus [1] is 5.9%.
On to `CC(=O)Oc1ccccc1C(=O)OC1Cc2ccccc2N(C(N)=O)c2ccccc21` (centres undefined), for which the Protection in the assay filed under Rattus norvegicus [1] came to 10.2%.
For `CC(=O)O[C@H]1Cc2ccccc2N(C(N)=O)c2ccccc21` [ESLICARBAZEPINE ACETATE], the values for the inhibition in [5], in assay [6] and in assay [12] were 95.6%, 52.6% and 73.4%, respectively. In addition, the 50% effective dose (ED50) was determined as 6.3 mg/kg with Rattus norvegicus [2] and 4.7 mg/kg with Rattus norvegicus [8]. In addition, the Tmax with Rattus norvegicus [3] is 15 min; in the assay with Rattus norvegicus [11] it was 120 min. Also, in assay [7], the IC50 turned out to be 138 µM. The TD50 in the assay on Rattus norvegicus [9] worked out at 359 mg/kg; with Rattus norvegicus [4], 78.6 mg/kg. The Protective index in the assay on Rattus norvegicus [10] came to 12.5; in the assay listed under Rattus norvegicus [13], 76.3. Besides, the Protection in the assay listed under Rattus norvegicus [1] was 100%.
In the case of `CCOC(=O)OC1Cc2ccccc2N(C(N)=O)c2ccccc21` (centres undefined), the Protection in the assay listed under Rattus norvegicus [1] was found to be 18.3%.
Still for that read-out and setting: to `COc1ccc(CC(=O)OC2Cc3ccccc3N(C(N)=O)c3ccccc32)cc1` (centres undefined) belongs 8.1%.
In the case of `CC(=O)OC1Cc2ccccc2N(C(N)=O)c2ccccc21` (centres undefined), the inhibition in assay [5] worked out at 82.1%; in [6] it was 42.2%; in assay [12], 61.8%. Further, the ED50 came out at 13.1 mg/kg in the assay on Rattus norvegicus [2] and 13.5 mg/kg in the assay on Rattus norvegicus [8]. The Tmax in the assay on Rattus norvegicus [3] is 5 min; with Rattus norvegicus [11], 120 min. This compound displayed an IC50 in [7] of 141 µM. The results for the TD50 in the assay on Rattus norvegicus [9] and in the assay with Rattus norvegicus [4] were 428 mg/kg and 130 mg/kg, respectively. Also, the Protective index came to 9.9 in the assay with Rattus norvegicus [10] and 31.7 in the assay filed under Rattus norvegicus [13]. The Protection in the assay filed under Rattus norvegicus [1] is 54.4%.
For the compound `NC(=O)N1c2ccccc2CC(O)c2ccccc21` (centres undefined) [LICARBAZEPINE], it took a dose of 14.6 mg/kg to reach the 50% effect level with Rattus norvegicus [2] (ED50). Further, the Tmax in the assay with Rattus norvegicus [3] is 15 min. Further, the TD50 in the assay on Rattus norvegicus [4] stood at 89.3 mg/kg.
For the compound `CCCC(CCC)C(=O)OC1Cc2ccccc2N(C(N)=O)c2ccccc21` (centres undefined), the Protection in the assay filed under Rattus norvegicus [1] was determined as 0.2%.
Same read-out and setting: for `NC(=O)N1c2ccccc2CC(OC(=O)c2cccnc2)c2ccccc21` (centres undefined) the value was 32.8%.
In the case of `NC(=O)N1c2ccccc2C=Cc2ccccc21` [CARBAMAZEPINE], the inhibition in [5] worked out at 64.8%; in assay [6] it was 22.6%; in [12] it was 44.3%. Besides, the figures for the ED50 with Rattus norvegicus [2] and in the assay on Rattus norvegicus [8] were 3.4 mg/kg and 5.4 mg/kg, respectively. In addition, the figures for the Tmax with Rattus norvegicus [3] and in the assay with Rattus norvegicus [11] were 15 min and 120 min, respectively. This compound displayed an IC50 in [7] of 210 µM. For the same compound, the TD50 stood at 251 mg/kg in the assay on Rattus norvegicus [9] and 27.4 mg/kg with Rattus norvegicus [4].
Turning to `NC(=O)N1c2ccccc2CC(=O)c2ccccc21` [OXCARBAZEPINE], the inhibition was found to be 76.2% in assay [14], 31.2% in assay [6] and 50.2% in assay [12]. In addition, the ED50 was 6.1 mg/kg in the assay on Rattus norvegicus [2] and 10 mg/kg with Rattus norvegicus [8]. In addition, the values for the Tmax in the assay on Rattus norvegicus [3] and in the assay on Rattus norvegicus [11] were 5 min and 120 min, respectively. In assay [7], this compound registered an IC50 of 161 µM. Further, the TD50 was over 1000 mg/kg in the assay with Rattus norvegicus [9] and 40.1 mg/kg with Rattus norvegicus [4].
As for `CCCC(=O)OC1Cc2ccccc2N(C(N)=O)c2ccccc21` (centres undefined), in the assay listed under Rattus norvegicus [1], the Protection came to 34.2%.
Same read-out and setting: to `CC(Cl)C(=O)OC1Cc2ccccc2N(C(N)=O)c2ccccc21` (centres undefined) belongs 3.9%.
Consider `NC(=O)N1c2ccccc2C[C@H](O)c2ccccc21` [ESLICARBAZEPINE], for which the 50% effect level with Rattus norvegicus [2] (ED50) was put at a dose of 17.1 mg/kg. Moreover, the Tmax with Rattus norvegicus [3] came out at 30 min. Further, the TD50 in the assay with Rattus norvegicus [4] is 96.6 mg/kg.
Turning to `CCCCCCCCCCCCCCCCCC(=O)OC1Cc2ccccc2N(C(N)=O)c2ccccc21` (centres undefined), in the assay filed under Rattus norvegicus [1], the Protection worked out at 0.8%.
Same read-out and setting: for `NC(=O)N1c2ccccc2CC(OC(=O)c2ccccc2)c2ccccc21` (centres undefined) the value was 17.2%.
For `NC(=O)N1c2ccccc2CC(OC(=O)CBr)c2ccccc21` (centres undefined), in the assay filed under Rattus norvegicus [1], the Protection was 15.1%.
Same read-out and setting: for `NC(=O)N1c2ccccc2CC(OC(=O)Cc2ccc([N+](=O)[O-])cc2)c2ccccc21` (centres undefined) the value was 13.8%; for `CC(C)(C)C(=O)OC1Cc2ccccc2N(C(N)=O)c2ccccc21` (centres undefined), 6.5%.
On the same count and under the same terms, for `CCCC(CC)C(=O)OC1Cc2ccccc2N(C(N)=O)c2ccccc21` (centres undefined) the value was -12.8%.
